Reference: ChEMBL document CHEMBL1154881, “Synthesis and antimicrobial activities of novel 1,5-diaryl pyrazoles” (2010)
Values after ≈ are worked out from the molar mass of the structure shown.

Experiments:
[1] = test system: Staphylococcus aureus; assay: Antibacterial activity against Staphylococcus aureus ATTC 25923 after 24 hrs by disk diffusion method; assay type: functional
Procedure, shortened: (§1)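 Disc diffusion, each concentration tested in triplicate on nutrient agar seeded separately with fresh bacteria. Incubation 37 °C, 24 h. Solvent and growth controls included. Zones of inhibition recorded. The K. pneumoniae strain was recultured.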

[2] = test system: Escherichia coli; assay: Antibacterial activity against Escherichia coli ATTC 25922 after 24 hrs by disk diffusion method; assay type: functional; procedure, shortened: as §1
[3] = test system: Pseudomonas aeruginosa; assay: Antibacterial activity against Pseudomonas aeruginosa ATTC 27853 after 24 hrs by disk diffusion method; assay type: functional; procedure, shortened: as §1
[4] = test system: Klebsiella pneumoniae; assay: Antibacterial activity against Klebsiella pneumoniae after 24 hrs by disk diffusion method; assay type: functional; procedure, shortened: as §1
[5] = test system: Staphylococcus aureus; assay: Antibacterial activity against Staphylococcus aureus ATTC 25923 after 24 hrs by broth dilution method; assay type: functional; settings: ATTC 25923, 24 h
[6] = test system: Escherichia coli; assay: Antibacterial activity against Escherichia coli ATTC 25922 after 24 hrs by broth dilution method; assay type: functional; settings: ATTC 25922, 24 h
[7] = test system: Pseudomonas aeruginosa; assay: Antibacterial activity against Pseudomonas aeruginosa ATTC 27853 after 24 hrs by broth dilution method; assay type: functional; settings: ATTC 27853, 24 h
[8] = test system: Trichophyton mentagrophytes; assay: Antifungal activity against Trichophyton mentagrophytes after 3 to 4 days by serial plate dilution method; assay type: functional
Procedure, shortened: (§2)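 Sabouraud's agar (peptone 1 g, D-glucose 4 g, agar 2 g per 100 ml water, pH 5.7) plates were lawned with spore suspension (a loopful in 3 ml normal saline) and dried 1 h at 37 °C. Wells were punched and filled with compound in DMSO at 10–50 mg/ml, with a DMSO control. Plates in triplicate, 37 °C for 3–4 days.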

[9] = test system: Talaromyces marneffei; assay: Antifungal activity against Penicillium marneffei after 3 to 4 days by serial plate dilution method; assay type: functional; procedure, shortened: as §2
[10] = test system: Aspergillus flavus; assay: Antifungal activity against Aspergillus flavus NCIM 524 after 3 to 4 days by serial plate dilution method; assay type: functional; procedure, shortened: as §2
[11] = test system: Aspergillus fumigatus; assay: Antifungal activity against Aspergillus fumigatus NCIM 902 after 3 to 4 days by serial plate dilution method; assay type: functional; procedure, shortened: as §2
[12] = test system: Trichophyton mentagrophytes; assay: Antifungal activity against Trichophyton mentagrophytes at 10 to 50 ug/ml after 3 to 4 days; assay type: functional
[13] = test system: Talaromyces marneffei; assay: Antifungal activity against Penicillium marneffei at 10 to 50 ug/ml after 3 to 4 days; assay type: functional
[14] = test system: Klebsiella pneumoniae; assay: Antibacterial activity against Klebsiella pneumoniae after 24 hrs by […]
[15] = test system: Klebsiella pneumoniae; assay: Antibacterial activity against Klebsiella pneumoniae after 24 hrs by broth dilution method; assay type: functional

Structure (SMILES) | inhibition zone (IZ) [1] | inhibition zone (IZ) [2] | inhibition zone (IZ) [3] | inhibition zone (IZ) [4] | MIC [5] | MIC [6] | MIC [7] | inhibition zone (IZ) [8] | inhibition zone (IZ) [9] | inhibition zone (IZ) [10] | inhibition zone (IZ) [11] | MIC [12] | MIC [13] | MIC [14] | MIC [15]
CS(=O)(=O)OC1CCN(C(=O)c2cc(-c3ccc(Cl)cc3)n(-c3ccc(F)cc3)n2)CC1 | 26 mm | 28 mm | 21 mm | 23 mm | 12.5 µg/mL (≈ 26.2 µM) | 12.5 µg/mL (≈ 26.2 µM) | 50 µg/mL (≈ 105 µM) | 28 mm | 29 mm | 31 mm | 25 mm | 12.5 µg/mL (≈ 26.2 µM) | 12.5 µg/mL (≈ 26.2 µM) | 12.5 µg/mL (≈ 26.2 µM) | –
CCOC(=O)c1sc(-c2cc(-c3ccc(Cl)cc3)n(-c3ccc(F)cc3)n2)nc1C | 16 mm | 18 mm | 19 mm | 19 mm | 12.5 µg/mL (≈ 28.3 µM) | 12.5 µg/mL (≈ 28.3 µM) | – | 20 mm | 19 mm | 22 mm | 18 mm | 12.5 µg/mL (≈ 28.3 µM) | 12.5 µg/mL (≈ 28.3 µM) | – | 50 µg/mL (≈ 113 µM)
C#CCN1CCN(C(=O)c2cc(-c3ccc(Cl)cc3)n(-c3ccc(F)cc3)n2)CC1 | 18 mm | 18 mm | <10 mm | 17 mm | 12.5 µg/mL (≈ 29.6 µM) | 50 µg/mL (≈ 118 µM) | – | <10 mm | 18 mm | <10 mm | 19 mm | – | – | – | 50 µg/mL (≈ 118 µM)
